The target of series [1] is cAMP and cAMP-inhibited cGMP 3',5'-cyclic phosphodiesterase 10A (Homo sapiens, UniProt Q9Y233). Put plainly: Inhibition of human PDE10A2 transfected in AD293 cells by IMAP FP assay. It counts as cell-based. The essentials: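 Ki values are the mean of at least two determinations, each from a 10-point dose–response curve.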
Series [2] is filed under the species Homo sapiens. Put plainly: Selectivity ratio of Ki for human PDE9A2 to Ki for human PDE10A2. In short, it runs like this: (§1)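 The ratio is PDEx Ki divided by PDE10A Ki. Each Ki is the mean of at least two determinations, each from a 10-point dose–response curve.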
The species entered for series [3] is Homo sapiens. Put plainly: Selectivity ratio of Ki for human PDE11A4 to Ki for human PDE10A2. The essentials: as §1
For series [4], the species on record is Homo sapiens. The experiment in a line: Selectivity ratio of Ki for human PDE1A to Ki for human PDE10A2. In short, it runs like this: as §1
The nature of series [5]: Selectivity ratio of Ki for rhesus monkey PDE2A3 to Ki for human PDE10A2. In short, it runs like this:
as §1

The species named for series [6] is Homo sapiens. Put plainly: Selectivity ratio of Ki for human PDE3A to Ki for human PDE10A2. The essentials:
as §1

Series [7] is filed under the species Homo sapiens. Put plainly: Selectivity ratio of Ki for human PDE4A1A to Ki for human PDE10A2. In short, it runs like this:
as §1

The species entered for series [8] is Homo sapiens. The experiment in a line: Selectivity ratio of Ki for human PDE5A1 to Ki for human PDE10A2. In short, it runs like this:
as §1

Series [9] is filed under the species Homo sapiens. The experiment in a line: Selectivity ratio of Ki for human PDE7A to Ki for human PDE10A2. The essentials: as §1
For series [10], the species on record is Homo sapiens. The experiment in a line: Selectivity ratio of Ki for human PDE8A1 to Ki for human PDE10A2. In short, it runs like this:
as §1

A short description of series [11]: Plasma concentration in Wistar Hannover rat at 1 mg/kg, ip measured after 3.5 hrs. Type of series: ADME, organism-based. In short, it runs like this: (§2)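 Plasma was sampled 3.5 h after a single ip dose, during the MK-801 hyperlocomotion study. Each value is the mean of two or three measurements.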
A short description of series [12]: Plasma concentration in Wistar Hannover rat at 3 mg/kg, ip measured after 3.5 hrs. It counts as ADME, organism-based. In short, it runs like this: as §2
A short description of series [13]: Plasma concentration in Wistar Hannover rat at 5 mg/kg, ip measured after 3.5 hrs. Type of series: ADME, organism-based. In short, it runs like this: as §2
Series [14] relates to Rattus norvegicus. Put plainly: Suppression of MK-801-induced hyperlocomotion in Wistar Hannover rat at 1 to 5 mg/kg, ip administered 120 mins followed by MK-801 induction measured after 90 mins. It counts as functional, organism-based. The essentials:
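Rats received ip doses of 1, 3 or 5 mg/kg and were then challenged with MK-801. Psychostimulant-induced locomotor activity was the read-out.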

Calls of active or inactive are those of the source. The calls are words filed in the database; no cut-off is given here.

Chain of cAMP and cAMP-inhibited cGMP 3',5'-cyclic phosphodiesterase 10A (Q9Y233 whole entry): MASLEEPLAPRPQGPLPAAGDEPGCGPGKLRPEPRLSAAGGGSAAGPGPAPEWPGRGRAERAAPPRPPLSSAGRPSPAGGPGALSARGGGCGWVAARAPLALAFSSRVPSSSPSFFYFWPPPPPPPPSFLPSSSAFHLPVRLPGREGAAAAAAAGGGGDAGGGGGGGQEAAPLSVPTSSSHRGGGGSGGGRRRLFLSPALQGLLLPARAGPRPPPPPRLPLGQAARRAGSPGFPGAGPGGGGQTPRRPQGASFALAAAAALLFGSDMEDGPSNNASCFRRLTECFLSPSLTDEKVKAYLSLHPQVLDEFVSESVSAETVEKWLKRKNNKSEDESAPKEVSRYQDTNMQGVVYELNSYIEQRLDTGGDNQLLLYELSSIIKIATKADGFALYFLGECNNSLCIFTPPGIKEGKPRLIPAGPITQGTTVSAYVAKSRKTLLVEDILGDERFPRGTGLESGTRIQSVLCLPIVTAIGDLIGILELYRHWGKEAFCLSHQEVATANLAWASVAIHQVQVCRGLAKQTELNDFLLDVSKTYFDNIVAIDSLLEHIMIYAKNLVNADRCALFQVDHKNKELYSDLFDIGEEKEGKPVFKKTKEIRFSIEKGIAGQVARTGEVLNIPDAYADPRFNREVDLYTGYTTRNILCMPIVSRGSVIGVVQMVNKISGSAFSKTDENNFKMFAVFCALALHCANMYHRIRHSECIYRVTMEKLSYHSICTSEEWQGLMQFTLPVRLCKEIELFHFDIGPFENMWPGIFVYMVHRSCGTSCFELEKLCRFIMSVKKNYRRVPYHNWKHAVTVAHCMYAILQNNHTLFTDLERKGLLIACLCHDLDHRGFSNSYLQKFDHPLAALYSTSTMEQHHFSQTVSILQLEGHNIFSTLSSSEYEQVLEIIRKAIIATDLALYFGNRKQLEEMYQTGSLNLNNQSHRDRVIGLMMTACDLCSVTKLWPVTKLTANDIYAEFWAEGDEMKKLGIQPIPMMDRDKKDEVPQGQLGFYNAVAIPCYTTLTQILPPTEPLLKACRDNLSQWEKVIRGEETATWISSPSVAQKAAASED

In [1], `CCNc1nc(C2CC2)nc(Cl)c1C` had a Ki of 1200 nM.
Same read-out and setting: the value for `Cc1c(Cl)nc(C2CC2)nc1NCc1ccncc1` was 200 nM; that for `Cc1nc2c(s1)CN(c1nc(C3CC3)nc(Cl)c1C)CC2` was 1300 nM; that for `Cc1nc(C)c(CNc2nc(OCCCc3nc4ccccc4s3)nc(Cl)c2C)s1` was 0.055 nM.
As for `Cc1nc(C)c(CNc2nc(C3CC3)nc(Cl)c2C)s1`, the Ratio Ki in [2] was greater than 1000; in [3], 25; in series [4], greater than 1000; in series [5], greater than 1000; in series [6], greater than 1000; in [7], 100. Besides, the Ratio Ki is 100 in series [8], greater than 1000 in series [9] and greater than 1000 in series [10]. For the same compound, affinity in [1] was put at a Ki of 4.8 nM.
Regarding `CCCOc1nc(Cl)c(C)c(NCc2sc(C)nc2C)n1`, the affinity in series [1] corresponds to a Ki of 5.1 nM.
Still for that read-out and setting: to `Cc1c(Cl)nc(C2CC2)nc1N(C)Cc1cnn(C)c1` belongs 220 nM.
`Cc1c(Cl)nc(C2CC2)nc1NCc1cnn(C)c1` showed a Ki in [1] of 37 nM.
The same measure, in the same setting: the value for `Cc1nc(CNc2nc(C3CC3)nc(Cl)c2C)cs1` was 18 nM; that for `C=C(F)CNc1nc(C2CC2)nc(Cl)c1C` was 180 nM.
Still for that read-out and setting: to `Cc1nc(C)c(CNc2nc(OCCC3CCCCC3)nc(Cl)c2C)s1` belongs 400 nM.
Same read-out and setting: the value for `Cc1c(Cl)nc(C2CC2)nc1NCc1ccoc1` was 680 nM.
`Cc1c(Cl)nc(C2CC2)nc1Cl`: the Ratio Ki in [2], in series [3], in series [4], in series [5], in series [6] and in [7] was 1 each time. The Ratio Ki in series [8], in series [9] and in series [10] was 1 in each case. For the same compound, in [1], the Ki was found to be 8700 nM.
Turning to `CCCNc1nc(C2CC2)nc(Cl)c1C`, the Ratio Ki in series [2] is 25; in series [3] it was 25; in series [4], 25; in [5], 100; in [6] it was 25; in series [7] it was 1. The figures for the Ratio Ki in series [8], in [9] and in series [10] were 1, 25 and 25, respectively. For the same compound, the Ki in series [1] is 880 nM.
On to `Cc1ncsc1CNc1nc(C2CC2)nc(Cl)c1C`, for which affinity in series [1] was put at a Ki of 1600 nM.
On to `Cc1nc(C)c(CNc2nc(OCCCc3ccc4ccccc4n3)nc(Cl)c2C)s1`, for which the Ratio Ki in series [2], in series [3], in series [4], in [5], in series [6] and in series [7] was greater than 1000 in each case. Also, the Ratio Ki in [8], in series [9] and in [10] was greater than 1000 each time. Besides, the figures for the concentration at 3.5 h in series [11], in [12] and in [13] were 17 nM, 83 nM and 110 nM, respectively. The result in [14] was Active. The compound also had a Ki in [1] of 0.0082 nM.
In [1], `Cc1c(Cl)nc(C2CC2)nc1NC(C)C` displayed a Ki of 3600 nM.
On the same count and under the same terms, to `Cc1csc(CNc2nc(C3CC3)nc(Cl)c2C)n1` belongs 6800 nM; to `Cc1c(Cl)nc(C2CC2)nc1NCc1ccccc1`, 1400 nM; to `Cc1c(Cl)nc(C2CC2)nc1NCc1cncs1`, 1000 nM.
Same read-out and setting: the value for `Cc1c(N)nc(C2CC2)nc1Cl` was 2200 nM; that for `COc1ncc(CNc2nc(C3CC3)nc(Cl)c2C)s1` was 10 nM.
Still for that read-out and setting: to `Cc1c(Cl)nc(C2CC2)nc1N1CCNCC1` belongs 4600 nM; to `Cc1nc(C)c(CNc2nc(OCCO)nc(Cl)c2C)s1`, 12 nM.
With `Cc1cc(CN(C)c2nc(C3CC3)nc(Cl)c2C)on1`, the Ki in series [1] was determined as 540 nM.
The same measure, in the same setting: the value for `Cc1nc(C)c(CNc2nc(OCCc3ccccc3)nc(Cl)c2C)s1` was 9 nM.
On the same count and under the same terms, to `Cc1c(Cl)nc(C2CC2)nc1NCc1ccon1` belongs 810 nM.
On the same count and under the same terms, the value for `Cc1ncc(CNc2nc(C3CC3)nc(Cl)c2C)s1` was 26 nM; that for `Cc1c(Cl)nc(C2CC2)nc1N1CCCCC1` was 2100 nM; that for `Cc1nc(C)c(CNc2nc(OCCCc3ccc4cccnc4n3)nc(Cl)c2C)s1` was 0.11 nM.
`Cc1nc(C)c(CNc2nc(OCCc3ccccn3)nc(Cl)c2C)s1` came in with a Ki in [1] of 2 nM.
On the same count and under the same terms, the value for `Cc1cc(CNc2nc(C3CC3)nc(Cl)c2C)on1` was 38 nM.
In the case of `Cc1ccc(CNc2nc(C3CC3)nc(Cl)c2C)cn1`, in [1], the affinity corresponds to a Ki of 130 nM.
The same measure, in the same setting: the value for `COc1nc(Cl)c(C)c(NCc2sc(C)nc2C)n1` was 8.5 nM; that for `Cc1nc(C)c(CNc2nc(OCCC3CCCCN3)nc(Cl)c2C)s1` (centres undefined) was 590 nM; that for `Cc1c(Cl)nc(C2CC2)nc1NCCc1cnn(C)c1` was 1500 nM.
Still for that read-out and setting: to `Cc1nc(C)c(CNc2nc(OCCCc3nc4ccccc4[nH]3)nc(Cl)c2C)s1` belongs 0.02 nM; to `Cc1nc(C)c(CNc2nc(OCCCc3cnc4ccccc4n3)nc(Cl)c2C)s1`, 0.37 nM.
The same measure, in the same setting: the value for `Cc1c(Cl)nc(C2CC2)nc1NC(C)c1ccncc1` (racemic) was 890 nM; that for `Cc1c(Cl)nc(C2CC2)nc1NC1CCCC1` was 2800 nM.
Regarding `Cc1cc(CNc2nc(C3CC3)nc(Cl)c2C)no1`, the affinity in series [1], expressed as Ki, was 51 nM.
The compound `Cc1c(Cl)nc(C2CC2)nc1N1CCCC1` displayed a Ki in series [1] of 5300 nM.
Same read-out and setting: the value for `Cc1nc(C)c(CNc2nc(OCCCc3cn4ccccc4n3)nc(Cl)c2C)s1` was 0.047 nM; that for `Cc1c(Cl)nc(C2CC2)nc1NCc1cccnc1` was 1000 nM.
